PGC1a Ac signal – raises PGC1a acetylation signal in U2OS cells | U2OS PGC1a acetylation AlphaScreen, overnight | activation, % at 15.6 µM | actives 0.21% (n = 350,000) | AID 651723;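 active = every replicate reaching activation of at least 50%, whatever the mean replicate activation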;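 also: hits raise the AlphaScreen acetylation signal above neutral controls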
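Incubation: overnight compound treatment, 37 °C. System: U2OS cells transduced with flag-tagged PGC1a and GCN5 acetyltransferase. Detection: AlphaScreen lysate read. Compound: single-point compound dosing.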
An asterisk follows results filed as active. The sample as a whole holds a higher share of hits than the screen did.

SMILES | PGC1a Ac signal
Cc1cccc(CC2CC(=O)N(C3CCCCC3)C2=O)c1 (centres undefined) | -45.7
CCS(=O)(=O)c1ccc(O)c(NC(=O)COc2ccc(Br)cc2)c1 | -96.8
CN(C)C(=O)C[C@@H]1CC[C@@H]2[C@H](COC[C@@H](O)CN2C(=O)C2CCOCC2)O1 | -55.5
CC(NS(=O)(=O)c1ccccc1Cl)C1CC2CCC1C2 (centres undefined) | 102.1*
CCCCOc1ccc(C(=O)C(CN2CCOCC2)c2ccccc2)cc1 (centres undefined) | -79.6
COc1ccc(Nc2nc(N)c(C(=O)c3ccc(OC)cc3)s2)cc1 | 82.8*
COc1ccc(C2NC3=C(CCC3)C3(C#N)C(OC)(OC)N=C(N)C23C#N)cc1 (centres undefined) | -40.7
CC(=O)N(c1cccc(C)c1)S(=O)(=O)c1ccc(Cl)cc1 | -53.0
O=C(C[C@@H]1C[C@@H]2c3cc(NC(=O)Nc4ccccc4F)ccc3O[C@@H]2[C@@H](CO)O1)NCc1ccc(Oc2ccccc2)cc1 | -83.8
COc1cc(CNC(=O)c2cc(-c3cc(C)cc(F)c3)n[nH]2)cc(OC)c1 | -45.2
NC(=O)c1ccccc1NC(=O)/C=C/C(=O)O | 62.3*
C[C@H](CO)N1C[C@H](C)[C@@H](CN(C)C(=O)CCN2CCCCC2)Oc2ncc(C#Cc3ccccn3)cc2C1=O | -47.6
C=C1C(=O)OC2C1CCC(C)=C1C(=O)C3OC3(C)C12 (centres undefined) | 82.5*
O=C(O)/C=C/c1cnc[nH]1 | -106.0
Cc1ccc(CC2(C)C(=O)Nc3c(Cl)ccc(Cl)c32)cc1 (centres undefined) | 158.9*
Cc1ccc(-c2cnc3c(c2)C(=O)N([C@@H](C)CO)C[C@@H](C)[C@H](CN(C)C)O3)cc1 | -109.0
C[C@@H]1CCCCO[C@@H](CN(C)C(=O)c2ccncc2)[C@@H](C)CN([C@H](C)CO)C(=O)c2cc(NC(=O)CCCCCC(=O)Nc3ccccc3N)ccc2O1 | -99.2
CC(C)c1nnc(NC(=O)CCS(=O)(=O)c2nc(-c3cccs3)cc(C(F)(F)F)n2)s1 | 102.8*
CCCCOc1ccc(/C=C/C(=O)OCC(=O)c2c(N)n(C)c(=O)n(C)c2=O)cc1OCC | -46.8
Cc1ccc(Nc2nc(C)cc(C)c2C(N)=O)c(C)c1 | -40.5
Cc1cccc(N2CCN(CC3CCCCC3)CC2)c1C | -46.7
CSCC[C@H](NC(=O)c1ccc(Br)o1)c1nnc2ccccn12 | -42.9
Cc1cnc2c(C(=O)O)cnn2c1 | -52.3
Cc1ccc(S(=O)(=O)N2C[C@@H]3N[C@H](C2)[C@@H]3c2ccc(-c3cccc(C)c3)cc2)cc1 | 65.9*
Cc1ccc(NC(=S)/N=C(\N)Nc2nc(C)c3cc(C)c(C)cc3n2)cc1C | 66.2*
SMILES | PGC1a Ac signal
C[C@@H]1CN([C@@H](C)CO)C(=O)c2c(c3ccccc3n2C)-c2ccccc2CO[C@@H]1CN(C)C(=O)[C@H](C)c1ccccc1 | 115.2*
CC(C)NC(=O)c1c(O)c2ccccc2[nH]c1=O | 96.9*
CCn1c(=N)n(CC(=O)c2ccc(OC)c(OC)c2)c2ccccc21 | -46.4
O=C(CSc1ccsc1[N+](=O)[O-])NCCc1ccc(Cl)cc1 | 68.4*
COCCNC(=O)CCc1c(C)nc2c(c(C)nn2-c2ccc(C)c(C)c2)c1C | -78.1
CCc1ccc(N/C(SCc2ccccc2C)=C(/C#N)C(=O)NCc2ccco2)cc1 | 84.1*
N#Cc1ccc(-c2ccc([C@@H]3[C@@H]4CN(S(=O)(=O)c5ccc(-c6ccccc6)cc5)C[C@H]3N4)cc2)cc1 | -84.9
O=C(O)c1cccn1Cc1ccccc1F | -54.0
CO[C@@H]1CN(C)C(=O)c2cc(NC(C)=O)ccc2OC[C@@H](C)N(Cc2ccccc2C(=O)O)C[C@@H]1C | -43.4
CO[C@H]1CN(C)C(=O)c2cc(NS(C)(=O)=O)ccc2OC[C@H](C)N(C(=O)NC(C)C)C[C@@H]1C | -48.5
C[C@@H]1CN([C@H](C)CO)C(=O)CCCn2cc(nn2)CO[C@H]1CN(C)C(=O)Nc1ccc(C(F)(F)F)cc1 | -49.2
C[C@@H]1CN([C@H](C)CO)C(=O)c2cccc(NC(=O)c3nc4ccccc4s3)c2O[C@@H]1CN(C)CC1CCCCC1 | -59.1
O=S(=O)(c1ccc(-c2ccccc2)cc1)N1C[C@@H]2N[C@H](C1)[C@@H]2c1ccc(-c2cccnc2)cc1 | -54.7
Cc1nc2[nH]c(=O)c3c(n2n1)NC1=C(C(=O)CC(C)(C)C1)C3c1ccccc1 (centres undefined) | -83.6
CC1=C(C(=O)OC(C)(C)C)C(c2ccc3ccccc3c2)NC(=O)N1C (centres undefined) | -65.5
C=CCSc1nccc(-c2cc(Cl)sc2Cl)n1 | 50.6*
CCOC(=O)CSc1nc2cc3c(cc2cc1C#N)OCCO3 | -40.3
O=S(=O)(/C(=C\c1ccc(C(F)(F)F)cc1)c1nc2ccccc2[nH]1)c1ccccc1 | -59.8
CCC(=O)N(C)C[C@@H]1Oc2ncc(-c3ccc(C(=O)N(C)C)cc3)cc2C(=O)N([C@H](C)CO)C[C@@H]1C | -58.8
CC[C@H](C)[C@@H]1OC(=O)[C@@H](C)[C@@H](CC)NC(=O)[C@H](C)N(C)C(=O)C(C)(C)C(=O)C(C)NC(=O)[C@H](Cc2ccccc2)N(C)C(=O)[C@H](C(C)C)N(C)C(=O)CNC(=O)[C@H](CC(C)C)N(C)C(=O)CNC1=O (some centres undefined) | -76.1
C[n+]1c2n(c3ccccc31)N=C(c1cc(C(C)(C)C)c(O)c(C(C)(C)C)c1)CS2 | 88.4*
COc1ccc(-n2c(=O)c3c4c(sc3n3c(=S)[nH]nc23)CCC4)cc1 | 234.3*
O=C(CCN1CCc2ccccc2C(c2ccccc2)C1)c1ccc2c(c1)OCCO2 (centres undefined) | 68.8*
C#CCN(C[C@@H]1[C@@H](OC(=O)Nc2cccs2)[C@@H](OC(=O)Nc2cccs2)Cn2c(=O)ccc(=O)n21)S(=O)(=O)c1ccc(C)cc1 | -43.0
Cc1cccc(-c2ccc(C3[C@@H]4CN(C(=O)C5CCCCC5)C[C@H]3N4)cc2)c1 (some centres undefined) | 74.0*
SMILES | PGC1a Ac signal
O=C(Nc1ccccc1)Nc1cc(Cl)cc(Cl)c1 | -39.0
CCc1ccc(NC(=O)C2CC=CCC2C(=O)O)cc1 (centres undefined) | 82.1*
COc1ccc(C(=O)Nc2cccc(S(C)(=O)=O)c2)cc1OC | -41.4
COc1ccc(-c2cc(C(=O)O)[nH]n2)cc1OC | -42.4
O=C(Nc1ccccc1)c1nnsc1S(=O)c1ccc(Cl)cc1 (centres undefined) | 124.6*
O=C(NC(Nc1cc(C(F)(F)F)ccc1Cl)C(=O)c1ccccc1)c1ccccc1 (centres undefined) | 99.8*
Cc1ccccc1Cn1nc(C)c(NC(=O)c2cc(-c3cccs3)on2)c1C | -47.2
CCOC(=O)c1[nH]c(C)c(C(=O)Nc2cc(Cl)ccc2C)c1C | 77.8*
CC(C)(C)c1ccc(NC(=O)N2CCCN(c3ccc([N+](=O)[O-])cn3)CC2)cc1 | 186.4*
COc1cc(/C=C2\COC/C(=C\c3ccc(O)c(OC)c3)C2=O)ccc1O | 89.6*
COc1cccc(C(=O)/C=C/c2ccc(OCC#N)c(OC)c2)c1 | 183.2*
O=C(Nc1cccc(F)c1)N1CC(=O)N2[C@@H](CO)[C@@H](c3ccc(C#Cc4cccnc4)cc3)[C@@H]2C1 | -40.7
COCC(=O)Nc1ccc2c(c1)OC[C@@H](C)N(C(=O)c1ccccn1)C[C@@H](C)[C@@H](OC)CN(C)C2=O | -49.2
COc1ccc(C#Cc2ccc([C@@H]3[C@H](CO)N4CCCCN(C(=O)Nc5ccc(F)cc5)C[C@@H]34)cc2)cc1 | 70.5*
COc1ccc(-c2cnc3c(c2)C(=O)N([C@H](C)CO)C[C@@H](C)[C@@H](CN(C)C(=O)Nc2c(C)noc2C)O3)cc1 | -43.5
CCOC(=O)COc1ccc(/C=C/[N+](=O)[O-])c(OCC(=O)OCC)c1 | 77.0*
CC(C)(C)NS(=O)(=O)c1ccc(-c2csnn2)s1 | -60.6
C[C@@H]1CN([C@H](C)CO)C(=O)c2cc(NS(=O)(=O)c3ccc(F)cc3)ccc2O[C@H]1CN(C)Cc1ccc(C(F)(F)F)cc1 | -55.7

Screens as filed in PubChem BioAssay.
